# Measured values as given in ChEMBL document CHEMBL1142917, “Synthesis and structure-antibacterial activity relationship investigation of isomeric 2,3,5-substituted perhydropyrrolo[3,4-d]isoxazole-4,6-diones” (2007).
# Key:
# Enterococcus faecalis = test: Antibacterial activity against Enterococcus faecalis ATCC 29212 by broth microdilution method; format: functional
# Method in brief: (§1)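 NCCLS broth microdilution in Mueller–Hinton broth, DMSO stocks. Twofold series of 1600 to 0.39 μg/ml, or 1000 to 0.975 μg/ml for some compounds. Inoculum set to 0.5 McFarland (1×10^8 CFU/ml), diluted 1/10, giving 5×10^5 CFU/ml per well. Plates incubated 16-20 h at 35 °C. MIC taken as the lowest concentration preventing visible growth. Ampicillin reference.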
# Staphylococcus aureus = test: Antibacterial activity against Staphylococcus aureus ATCC 25923 by broth microdilution method; format: functional; method in brief: as §1
MIC (Enterococcus faecalis),MIC (Staphylococcus aureus),SMILES
1230 µM,2460 µM,CN1C(=O)[C@H]2[C@@H](c3ccc(Br)cc3)N(C)O[C@H]2C1=O (relative stereo)
650 µM,320 µM,CN1O[C@H]2C(=O)N(c3ccccc3)C(=O)[C@H]2[C@H]1c1cccc(Br)c1 (relative stereo)
> 5790 µM,1450 µM,COc1ccc([C@H]2[C@@H]3C(=O)N(C)C(=O)[C@@H]3ON2C)cc1 (relative stereo)
520 µM,130 µM,CN1O[C@H]2C(=O)N(c3ccccc3)C(=O)[C@H]2[C@@H]1c1cccc(Br)c1 (relative stereo)
5530 µM,1380 µM,CN1C(=O)[C@@H]2[C@@H](ON(C)[C@H]2c2ccc(N(C)C)cc2)C1=O (relative stereo)
710 µM,360 µM,CN(C)c1ccc([C@H]2[C@@H]3C(=O)N(c4ccccc4)C(=O)[C@@H]3ON2C)cc1
1170 µM,1170 µM,CN1O[C@H]2C(=O)N(c3ccccc3)C(=O)[C@H]2[C@@H]1c1ccc(Cl)cc1
130 µM,130 µM,COc1cc([C@@H]2[C@@H]3C(=O)N(C)C(=O)[C@@H]3ON2C)ccc1OCc1ccccc1 (relative stereo)
520 µM,130 µM,CN1O[C@H]2C(=O)N(c3ccccc3)C(=O)[C@H]2[C@@H]1c1ccc(Br)cc1 (relative stereo)
1620 µM,410 µM,CN1O[C@H]2C(=O)N(c3ccccc3)C(=O)[C@H]2[C@@H]1c1ccccc1 (relative stereo)
> 3600 µM,3600 µM,COc1cc([C@@H]2[C@@H]3C(=O)N(c4ccccc4)C(=O)[C@@H]3ON2C)ccc1OCc1ccccc1
> 5790 µM,5790 µM,COc1ccc([C@@H]2[C@@H]3C(=O)N(C)C(=O)[C@@H]3ON2C)cc1 (relative stereo)
1430 µM,710 µM,CN1C(=O)[C@@H]2[C@@H](ON(C)[C@H]2c2cccc(Cl)c2)C1=O (relative stereo)
660 µM,330 µM,CCN(CC)c1ccc([C@@H]2[C@@H]3C(=O)N(c4ccccc4)C(=O)[C@@H]3ON2C)cc1 (relative stereo)
1130 µM,280 µM,COc1cc([C@H]2[C@@H]3C(=O)N(c4ccccc4)C(=O)[C@@H]3ON2C)ccc1OCc1ccccc1
6150 µM,3070 µM,Cc1ccc([C@H]2[C@@H]3C(=O)N(C)C(=O)[C@@H]3ON2C)cc1 (relative stereo)
1180 µM,1180 µM,COc1ccc([C@H]2[C@@H]3C(=O)N(c4ccccc4)C(=O)[C@@H]3ON2C)cc1 (relative stereo)
520 µM,120 µM,CN1O[C@H]2C(=O)N(c3ccccc3)C(=O)[C@H]2[C@H]1c1ccc(Br)cc1 (relative stereo)
730 µM,360 µM,CN1O[C@H]2C(=O)N(c3ccccc3)C(=O)[C@H]2[C@H]1c1ccc(Cl)cc1
1240 µM,620 µM,Cc1ccc([C@H]2[C@@H]3C(=O)N(c4ccccc4)C(=O)[C@@H]3ON2C)cc1 (relative stereo)
> 6150 µM,6150 µM,Cc1ccc([C@@H]2[C@@H]3C(=O)N(C)C(=O)[C@@H]3ON2C)cc1 (relative stereo)

MIC (Enterococcus faecalis),MIC (Staphylococcus aureus),SMILES
> 4550 µM,4550 µM,CN(C)c1ccc([C@@H]2[C@@H]3C(=O)N(c4ccccc4)C(=O)[C@@H]3ON2C)cc1
710 µM,570 µM,CN1O[C@H]2C(=O)N(c3ccccc3)C(=O)[C@H]2[C@H]1c1ccc([N+](=O)[O-])cc1
630 µM,630 µM,CCN(CC)c1ccc([C@H]2[C@@H]3C(=O)N(C)C(=O)[C@@H]3ON2C)cc1 (relative stereo)
5490 µM,2750 µM,CN1C(=O)[C@@H]2[C@@H](ON(C)[C@H]2c2ccc([N+](=O)[O-])cc2)C1=O
4220 µM,4220 µM,CCN(CC)c1ccc([C@H]2[C@@H]3C(=O)N(c4ccccc4)C(=O)[C@@H]3ON2C)cc1
1140 µM,280 µM,CN1C(=O)[C@@H]2[C@@H](ON(c3ccccc3)[C@H]2c2ccc(N(C)C)cc2)C1=O (relative stereo)
650 µM,330 µM,COc1cc([C@H]2[C@@H]3C(=O)N(C)C(=O)[C@@H]3ON2C)ccc1OCc1ccccc1 (relative stereo)
1380 µM,1380 µM,CN1C(=O)[C@H]2[C@@H](c3ccc(N(C)C)cc3)N(C)O[C@H]2C1=O (relative stereo)
5190 µM,> 5190 µM,CN1O[C@H]2C(=O)N(c3ccccc3)C(=O)[C@H]2[C@H]1c1ccccc1 (relative stereo)
3100 µM,3100 µM,Cc1ccc([C@@H]2[C@@H]3C(=O)N(c4ccccc4)C(=O)[C@@H]3ON2C)cc1 (relative stereo)
1430 µM,1430 µM,CN1C(=O)[C@@H]2[C@@H](ON(C)[C@H]2c2ccc(Cl)cc2)C1=O
280 µM,280 µM,CN1C(=O)[C@H]2[C@@H](c3ccc(N(C)C)cc3)N(c3ccccc3)O[C@H]2C1=O (relative stereo)
1230 µM,620 µM,CN1C(=O)[C@@H]2[C@@H](ON(C)[C@H]2c2cccc(Br)c2)C1=O (relative stereo)
690 µM,1370 µM,CN1C(=O)[C@H]2[C@@H](c3ccc([N+](=O)[O-])cc3)N(C)O[C@H]2C1=O
80 µM,80 µM,CCN(CC)c1ccc([C@@H]2[C@@H]3C(=O)N(C)C(=O)[C@@H]3ON2C)cc1 (relative stereo)
620 µM,1230 µM,CN1C(=O)[C@H]2[C@@H](c3cccc(Br)c3)N(C)O[C@H]2C1=O (relative stereo)
280 µM,570 µM,CN1O[C@H]2C(=O)N(c3ccccc3)C(=O)[C@H]2[C@@H]1c1ccc([N+](=O)[O-])cc1
1180 µM,590 µM,COc1ccc([C@@H]2[C@@H]3C(=O)N(c4ccccc4)C(=O)[C@@H]3ON2C)cc1 (relative stereo)
1430 µM,1430 µM,CN1C(=O)[C@H]2[C@@H](c3ccc(Cl)cc3)N(C)O[C@H]2C1=O
2850 µM,1430 µM,CN1C(=O)[C@H]2[C@@H](c3cccc(Cl)c3)N(C)O[C@H]2C1=O (relative stereo)
620 µM,310 µM,CN1C(=O)[C@@H]2[C@@H](ON(C)[C@H]2c2ccc(Br)cc2)C1=O (relative stereo)

SMILES,MIC (Enterococcus faecalis),MIC (Staphylococcus aureus)
CN1C(=O)[C@H]2[C@@H](c3ccccc3)N(C)O[C@H]2C1=O (relative stereo),1620 µM,810 µM
CN1C(=O)[C@@H]2[C@@H](ON(C)[C@H]2c2ccccc2)C1=O (relative stereo),1020 µM,510 µM
CC1(C)S[C@@H]2[C@H](NC(=O)[C@H](N)c3ccccc3)C(=O)N2[C@H]1C(=O)O [AMPICILLIN],2 µM,2 µM
